The source of these data is ChEMBL document CHEMBL4828729, “MSBA-S - A pentacyclic sulfamate as a new option for radiotherapy of human breast cancer cells” (Eur J Med Chem, 2021).

Calls of active or inactive are those of the source. Some results are limits rather than exact numbers.

In one assay the test system is MCF7. In words: Cytotoxicity against human MCF7 cells assessed as reduction in cell viability measured after 96 hrs by SRB assay. The assay is classed as functional, cell-based. Conditions: MCF7, 96 h. The method in brief: (§1)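 Compounds were prepared as 20 mM DMSO stocks and applied 24 h after seeding in 96-well plates at 1-100 (so in the source) for 96 h under standard conditions. Cells were fixed with 10% trichloroacetic acid, stained with 0.4% SRB, washed with 1% acetic acid and dissolved in 20 mM Tris base. Absorbance was read at 540 nm. IC50 is the half-maximal inhibitory concentration, with a cut-off of 50. Mean ± SD of at least three independent experiments.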
On the technique in general: The SRB assay estimates cell density from bound dye.

For assay [1], the system named is MDA-MB-231. As to the kind of experiment: Cytotoxicity against human MDA-MB-231 cells assessed as reduction in cell viability measured after 96 hrs by SRB assay. The assay is classed as functional, cell-based. Conditions: MDA-MB-231, 96 h. The method in brief: as §1
In assay [2] the test system is Hs-578T. As to the kind of experiment: Anticlonogenic activity against human Hs-578T cells assessed as clonogenic survival rate at 10 uM measured after 24 hrs by giemsa staining based survival assay relative to control. In kind it is functional. The method in brief:
(§2)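 Cells seeded in 6-well plates and treated 24 h after seeding for 24 h. They were then trypsinized, counted and reseeded at 300 or 600 cells per 75 cm² flask. Colonies grew for about 12-14 days before paraformaldehyde fixation and 10% Giemsa staining. Only colonies of more than about 50 cells were scored for surviving fraction relative to control. Mean +SD of three independent experiments.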

In assay [3] the test system is MDA-MB-231. As to the kind of experiment: Induction of apoptosis in human MDA-MB-231 cells assessed as late apoptotic cells at 10 uM measured after 24 hrs by Annexin V/propidium iodide staining based flow cytometry relative to control. In kind it is functional. A digest of the protocol: (§3)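 Cells were seeded in 6-well plates, grown 24 h and then treated for 24 h. They were resuspended in binding buffer (10 mM HEPES/NaOH, 140 mM NaCl, 5 mM CaCl₂, pH 7.4) and stained for 15 min with propidium iodide and/or Annexin V. Flow cytometry classified vital (Q3), necrotic (Q1), late apoptotic (Q2) and apoptotic (Q4) populations.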
On the technique in general: A flow cytometer gives signals particle by particle.

Assay [4] deals with MDA-MB-231. In words: Anticlonogenic activity against human MDA-MB-231 cells assessed as clonogenic survival rate at 10 uM measured after 24 hrs by giemsa staining based survival assay relative to control. The assay is classed as functional. A digest of the protocol: as §2
For assay [5], the system named is MDA-MB-231. In words: Radiosensitization activity in human MDA-MB-231 cells assessed as ratio of DMSO treated surviving fraction to compound treated surviving fraction at 5 uM pre-incubated for 24 hrs prior to irradiation and measured by giemsa staining based assay. The assay is classed as functional. The method in brief: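 Cells were incubated for 24 h with 5 (so in the source) compound, then irradiated with 6, 10 or 14 Gy. Colonies of more than about 50 cells were counted after about 12-14 days with Giemsa staining and normalized to unirradiated controls. DMF is the surviving fraction of DMSO control cells divided by that of treated cells, reported at 10% survival.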

Assay [6] has as its system MDA-MB-231. In words: Induction of apoptosis in human MDA-MB-231 cells assessed as early apoptotic cells at 10 uM measured after 24 hrs by Annexin V/propidium iodide staining based flow cytometry relative to control. The assay is classed as functional. The method in brief:
as §3

In assay [7] the test system is Hs-578T. In words: Induction of apoptosis in human Hs-578T cells assessed as early apoptotic cells at 10 uM measured after 24 hrs by Annexin V/propidium iodide staining based flow cytometry relative to control. The assay is classed as functional. A digest of the protocol:
as §3

Assay [8] concerns MDA-MB-231. As to the kind of experiment: Induction of apoptosis in human MDA-MB-231 cells assessed as necrotic cells at 10 uM measured after 24 hrs by Annexin V/propidium iodide staining based flow cytometry relative to control. The assay is classed as functional. A digest of the protocol:
as §3

Assay [9] has as its system Hs-578T. In words: Induction of apoptosis in human Hs-578T cells assessed as late apoptotic cells at 10 uM measured after 24 hrs by Annexin V/propidium iodide staining based flow cytometry relative to control. In kind it is functional. A digest of the protocol:
as §3

Assay [10] has as its system Hs-578T. In words: Induction of apoptosis in human Hs-578T cells assessed as nuclei shrinkage at 10 uM measured after 72 hrs by DAPI staining based fluorescence microscopy relative to control. In kind it is functional. A digest of the protocol: (§4)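 After 72 h treatment under standard conditions, cells were trypsinized and pelleted together with the culture supernatant. They were resuspended in PBS, fixed in 70% ethanol, cytospun onto slides and stained with DAPI for 5 min. Apoptotic cells were scored by nuclear shrinkage. Mean +SD of three independent experiments.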

The test system of another assay is BT-20. In words: Cytotoxicity against human BT-20 cells assessed as reduction in cell viability measured after 96 hrs by SRB assay. In kind it is functional, cell-based. The settings on record: BT-20, 96 h. A digest of the protocol: as §1
Assay [11] deals with MDA-MB-231. In words: Induction of apoptosis in human MDA-MB-231 cells assessed as nuclei shrinkage at 10 uM measured after 72 hrs by DAPI staining based fluorescence microscopy relative to control. The assay is classed as functional. The method in brief:
as §4

Assay [12] has as its system MDA-MB-231. In words: Induction of apoptosis in human MDA-MB-231 cells assessed as increase in ROS production at 20 uM measured after 24 hrs by CM-H2DCFDA staining based flow cytometry analysis relative to control. Conditions: dose 5 µM, in the assay text read “at 5 uM” for “at 20 uM”. In kind it is functional. The method in brief:
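Cells were plated in 6-well plates for 24 h, then treated for 24 h. They were loaded with 0.5 CM-H2DCFDA in PBS with CaCl₂/MgCl₂ for 30 min at 37 °C, washed, exposed to trypsin-EDTA (0.5%) for 3 min at 37 °C and detached with PBS. Fluorescence from dye conversion to chloromethyl-dichlorofluorescein was measured by flow cytometry. Values are fold change versus DMSO-treated cells.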

Assay [13] deals with Hs-578T. As to the kind of experiment: Induction of apoptosis in human Hs-578T cells assessed as necrotic cells at 10 uM measured after 24 hrs by Annexin V/propidium iodide staining based flow cytometry relative to control. In kind it is functional. A digest of the protocol:
as §3

Assay [14] deals with Hs-578T. In words: Cytotoxicity against human Hs-578T cells assessed as reduction in cell viability measured after 96 hrs by SRB assay. The assay is classed as functional, cell-based. A digest of the protocol:
as §1

Assay [15] relates to MDA-MB-231. As to the kind of experiment: Antimigratory activity against human MDA-MB-231 cells assessed as inhibition of cell migration measured by wound healing assay relative to control. The assay is classed as functional.
Assay [16] deals with MDA-MB-231 (Homo sapiens). As to the kind of experiment: Antimigratory activity against human MDA-MB-231 cells assessed as inhibition of cell migration measured by wound healing assay.
The test system of assay [17] is Hs-578T. As to the kind of experiment: Anticlonogenic activity against human Hs-578T cells assessed as clonogenic survival rate at 40 uM measured after 24 hrs by giemsa staining based survival assay relative to control. The assay is classed as functional. A digest of the protocol:
as §2

Assay [18] deals with MDA-MB-231. In words: Induction of apoptosis in human MDA-MB-231 cells assessed as nuclei shrinkage at 40 uM measured after 72 hrs by DAPI staining based fluorescence microscopy relative to control. In kind it is functional. A digest of the protocol: as §4
The test system of assay [19] is Hs-578T. As to the kind of experiment: Induction of apoptosis in human Hs-578T cells assessed as nuclei shrinkage at 40 uM measured after 72 hrs by DAPI staining based fluorescence microscopy relative to control. The assay is classed as functional. A digest of the protocol: as §4
Assay [20] has as its system MDA-MB-231. In words: Anticlonogenic activity against human MDA-MB-231 cells assessed as clonogenic survival rate at 40 uM measured after 24 hrs by giemsa staining based survival assay relative to control. In kind it is functional. The settings on record: read-out: INH. A digest of the protocol: as §2
For assay [21], the system named is Hs-578T. In words: Induction of apoptosis in human Hs-578T cells assessed as nuclei shrinkage at 20 uM measured after 72 hrs by DAPI staining based fluorescence microscopy relative to control. The assay is classed as functional. A digest of the protocol: as §4

The term IC50 denotes the concentration at which inhibition is half-maximal. In general, inhibition refers to the relative decrease from the control value, in per cent. For the compound `CC1(C)CC[C@]2(C(=O)NCc3ccccc3)CC[C@]3(C)C(=CC[C@@H]4[C@@]5(C)C[C@@H](OS(N)(=O)=O)[C@H](OS(N)(=O)=O)C(C)(C)[C@@H]5CC[C@]43C)[C@@H]2C1`, the IC50 was 4.9 µM with MCF7, 3.7 µM in the assay with MDA-MB-231 [1], 5.8 µM in the assay with BT-20 and 3.8 µM in the assay with Hs-578T [14]. The inhibition at 10 µM was 16.5% in the assay on Hs-578T [2] and 42.1% with MDA-MB-231 [4]. Moreover, the Activity in the assay with MDA-MB-231 [3] is on record as 18.4%; in the assay on MDA-MB-231 [6] it was 7.4%; with Hs-578T [7] it was 8.7%; in the assay on MDA-MB-231 [8] it was 1.6%; in the assay with Hs-578T [9], 44.4%; in the assay with Hs-578T [10], 22.1%. Further, the Activity in the assay on MDA-MB-231 [11] is listed as 8.9%; in the assay with Hs-578T [13] it was 2.6%. Further, the Ratio in the assay on MDA-MB-231 [5] was 1.14. In the assay with MDA-MB-231 [12], the “fold change (FC)” value turned out to be 5.7.
For `C=C(C)[C@@H]1CC[C@]2(C(=O)O)CC[C@]3(C)[C@H](CC[C@@H]4[C@@]5(C)CC[C@H](O)C(C)(C)[C@@H]5CC[C@]43C)[C@@H]12`, the inhibition entry (with MDA-MB-231 [15]; in assay [16]) was “Active” each time.
In the case of `CC(=O)[C@@H]1CC[C@]2(C(=O)NCc3ccccc3)CC[C@]3(C)[C@H](CC[C@@H]4[C@@]5(C)CC[C@H](OS(N)(=O)=O)C(C)(C)[C@@H]5CC[C@]43C)[C@@H]12`, the inhibition at 40 µM with Hs-578T [17] stood at 73.1%. Moreover, the IC50 with MCF7 was 9.3 µM; in the assay with MDA-MB-231 [1] it was more than 50 µM; in the assay with BT-20, 32 µM; in the assay with Hs-578T [14], 16.9 µM. Besides, the Activity turned out to be 2.1% in the assay on MDA-MB-231 [18] and 3.5% in the assay with Hs-578T [19]. Further, in the assay on MDA-MB-231 [20], the clonogenic survival relative to control at 40 µM worked out at 80.6%.
In the case of `CC1(C)CC[C@]2(C(=O)O)CC[C@]3(C)C(=CC[C@@H]4[C@@]5(C)CC[C@H](O)C(C)(C)[C@@H]5CC[C@]43C)[C@@H]2C1`, the inhibition result in the assay on MDA-MB-231 [15] was “inactive”.
For the compound `CC1(C)CC[C@]2(C(=O)NCc3ccccc3)CC[C@]3(C)C(=CC[C@@H]4[C@@]5(C)CC[C@H](OS(N)(=O)=O)C(C)(C)[C@@H]5CC[C@]43C)[C@@H]2C1`, in the assay on Hs-578T [17], the inhibition at 40 µM was found to be 73.1%. The IC50 was more than 50 µM with MCF7, more than 50 µM in the assay on MDA-MB-231 [1], 16.2 µM in the assay with BT-20 and 15.8 µM in the assay with Hs-578T [14]. In addition, the Activity with Hs-578T [19] is 3.5%. Further, the clonogenic survival relative to control at 40 µM with MDA-MB-231 [20] was determined as 80.6%.
As to `C[C@H]1[C@H](C)CC[C@]2(C(=O)NCc3ccccc3)CC[C@]3(C)C(=CC[C@@H]4[C@@]5(C)CC[C@H](OS(N)(=O)=O)C(C)(C)[C@@H]5CC[C@]43C)[C@H]12`, the inhibition at 40 µM in the assay with Hs-578T [17] was 73.1%. For the same compound, in the assay with BT-20, the IC50 stood at 16.2 µM. Moreover, the clonogenic survival relative to control at 40 µM with MDA-MB-231 [20] turned out to be 80.6%. In the assay on Hs-578T [21], the Activity was found to be 3.5%.
`C=C(C)[C@@H]1CC[C@]2(C(=O)NCc3ccccc3)CC[C@]3(C)[C@H](CC[C@@H]4[C@@]5(C)CC[C@H](OS(N)(=O)=O)C(C)(C)[C@@H]5CC[C@]43C)[C@@H]12`: the inhibition at 40 µM in the assay on Hs-578T [17] stood at 73.1%. For the same compound, the IC50 in the assay on MCF7 was 7.5 µM; in the assay on MDA-MB-231 [1] it was 15.2 µM; in the assay on BT-20, 16.2 µM; in the assay on Hs-578T [14], 18.8 µM. The Activity in the assay on MDA-MB-231 [18] is on record as 2.1%; in the assay with Hs-578T [19], 3.5%. In the assay with MDA-MB-231 [20], the clonogenic survival relative to control at 40 µM was found to be 80.6%.
